Test results reported in ChEMBL document CHEMBL4304784, “Discovery of new potent dual sigma receptor/GluN2b ligands with antioxidant property as neuroprotective agents” (Eur J Med Chem, 2019).
Values after ≈ are worked out from the molar mass of the structure shown.

System: not listed separately
Experiment: Cytotoxicity against human Hep3B cells assessed as cell viability at 50 uM incubated for 48 hrs by MTT assay relative to control
Type: cell-based, Hep 3B2
Settings: read-out: Activity
Summary of the method: (§1)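 Cells kept in DMEM Glutamax with 10% FBS and antibiotic/antimycotic at 37 °C, 5% CO2. Plated at 2x10^3 cells/well 24 h before dosing. Compounds taken from DMSO and diluted in medium, final DMSO ≤1.0%. Exposure 48 h, then MTT added for 4 h at 37 °C. Read as A595 minus A655. Triplicates, at least three independent experiments, mean ± SEM.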

| Compound | viability at 48 h, 50 µM |
| --- | --- |
| COc1cc2c(cc1OC)CN(CCCCn1nc(-c3ccccc3)oc1=O)CC2 | 58% |
| Cc1ccc(CN(C)CCCCn2nc(-c3ccccc3)oc2=O)c(C)c1 | 70% |

System: not listed separately
Experiment: Antioxidant activity assessed as H2O2 radical scavenging activity
Type: functional
Settings: not given
Summary of the method: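 Compounds at 0.05, 0.1, 0.2 and 0.4 mg/mL in phosphate buffer pH 7.4. 0.353 mL of 4 mM H2O2 in phosphate buffer added to 2.0 mL of each solution, absorbance read at 239 nm. Percent inhibition calculated from absorbances relative to control. Triplicate, mean ± SEM.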

| Compound | IC50 |
| --- | --- |
| COc1cc2c(cc1OC)CN(CCCCn1nc(-c3ccccc3)oc1=O)CC2 | 27.63 µg/mL (≈ 67.5 µM) |
| Cc1ccc(CN(C)CCCCn2nc(-c3ccccc3)oc2=O)c(C)c1 | 31.44 µg/mL (≈ 86 µM) |

System: not listed separately
Experiment: Cytotoxicity against human HeLa cells assessed as cell viability at 10 uM incubated for 48 hrs by MTT assay relative to control
Type: cell-based
Settings: read-out: Activity
Summary of the method: as §1

| Compound | viability at 48 h, 10 µM |
| --- | --- |
| COc1cc2c(cc1OC)CN(CCCCn1nc(-c3ccccc3)oc1=O)CC2 | 84% |
| Cc1ccc(CN(C)CCCCn2nc(-c3ccccc3)oc2=O)c(C)c1 | 86% |

System: not listed separately
Experiment: Cytotoxicity against human Hep3B cells assessed as cell viability at 10 uM incubated for 48 hrs by MTT assay relative to control
Type: cell-based, Hep 3B2
Settings: read-out: Activity
Summary of the method: as §1

| Compound | viability at 48 h, 10 µM |
| --- | --- |
| COc1cc2c(cc1OC)CN(CCCCn1nc(-c3ccccc3)oc1=O)CC2 | 85% |
| Cc1ccc(CN(C)CCCCn2nc(-c3ccccc3)oc2=O)c(C)c1 | 100% |

System: not listed separately
Experiment: Cytotoxicity against human SH-SY5Y cells assessed as cell viability at 25 uM incubated for 48 hrs by MTT assay (reference value: 100 +/- 12.00%)
Type: cell-based
Settings: read-out: Activity
Summary of the method: as §1

| Compound | viability at 48 h, 25 µM |
| --- | --- |
| COc1cc2c(cc1OC)CN(CCCCn1nc(-c3ccccc3)oc1=O)CC2 | 80 to 94% |
| Cc1ccc(CN(C)CCCCn2nc(-c3ccccc3)oc2=O)c(C)c1 | 85 to 96% |

System: not listed separately
Experiment: Cytotoxicity against human HeLa cells assessed as cell viability at 25 uM incubated for 48 hrs by MTT assay relative to control
Type: cell-based
Settings: read-out: Activity
Summary of the method: as §1

| Compound | viability at 48 h, 25 µM |
| --- | --- |
| COc1cc2c(cc1OC)CN(CCCCn1nc(-c3ccccc3)oc1=O)CC2 | 82% |
| Cc1ccc(CN(C)CCCCn2nc(-c3ccccc3)oc2=O)c(C)c1 | 74% |

System: not listed separately
Experiment: Cytotoxicity against human SH-SY5Y cells assessed as cell viability at 10 uM incubated for 48 hrs by MTT assay (reference value: 100 +/- 12.00%)
Type: cell-based
Settings: read-out: Activity
Summary of the method: as §1

| Compound | viability at 48 h, 10 µM |
| --- | --- |
| COc1cc2c(cc1OC)CN(CCCCn1nc(-c3ccccc3)oc1=O)CC2 | 97% |
| Cc1ccc(CN(C)CCCCn2nc(-c3ccccc3)oc2=O)c(C)c1 | 121% |

System: not listed separately
Experiment: Antioxidant activity assessed as ABTS radical scavenging activity incubated for 40 mins
Type: functional
Settings: not given
Summary of the method: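 Test compound at 0.05, 0.1, 0.2 and 0.4 mg/mL (200 µL) added to 1.8 mL ethanolic ABTS 7mM. Incubated 40 min at room temperature, absorbance read at 735 nm against ABTS solution. Percent inhibition computed from absorbances and used to derive IC50. Triplicate, mean ± SEM; ascorbic acid as reference.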

| Compound | IC50 |
| --- | --- |
| COc1cc2c(cc1OC)CN(CCCCn1nc(-c3ccccc3)oc1=O)CC2 | 20.95 µg/mL (≈ 51.2 µM) |
| Cc1ccc(CN(C)CCCCn2nc(-c3ccccc3)oc2=O)c(C)c1 | 25.47 µg/mL (≈ 69.7 µM) |

System: not listed separately
Experiment: Cytotoxicity against human SH-SY5Y cells assessed as cell viability at 100 uM incubated for 48 hrs by MTT assay (reference value: 100 +/- 12.00%)
Type: cell-based
Settings: read-out: Activity
Summary of the method: as §1

| Compound | viability at 48 h, 100 µM |
| --- | --- |
| COc1cc2c(cc1OC)CN(CCCCn1nc(-c3ccccc3)oc1=O)CC2 | 95% |
| Cc1ccc(CN(C)CCCCn2nc(-c3ccccc3)oc2=O)c(C)c1 | 28% |

Molecular target: Sigma non-opioid intracellular receptor 1 (Cavia porcellus, UniProt Q60492)
Experiment: Displacement of [3H]-(+)-pentazocine from sigma1 receptor in guinea pig brain cortex membranes incubated for 120 mins by solid scintillation counting method
Type: cell membranes
Settings: not given
Summary of the method: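 Guinea pig brain cortex membranes (about 100 µg protein) with 2 nM [3H]-(+)-pentazocine in 50 mM TRIS pH 7.4 at 37 °C. Non-specific binding defined with 10 µM unlabeled (+)-pentazocine. Six concentrations, 10^-5 to 10^-10 M, in duplicate. 120 min with shaking, filtration, solid scintillator counting.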

Sequence of Sigma non-opioid intracellular receptor 1 (Q60492 whole entry): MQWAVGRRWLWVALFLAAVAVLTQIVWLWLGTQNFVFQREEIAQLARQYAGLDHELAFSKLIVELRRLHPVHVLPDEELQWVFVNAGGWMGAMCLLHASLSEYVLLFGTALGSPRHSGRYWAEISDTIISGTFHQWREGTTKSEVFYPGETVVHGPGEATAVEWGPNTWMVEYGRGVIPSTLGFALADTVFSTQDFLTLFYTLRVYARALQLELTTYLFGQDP

| Compound | Ki |
| --- | --- |
| COc1cc2c(cc1OC)CN(CCCCn1nc(-c3ccccc3)oc1=O)CC2 | 1.6 µM |
| Cc1ccc(CN(C)CCCCn2nc(-c3ccccc3)oc2=O)c(C)c1 | 0.02 µM |

System: not listed separately
Experiment: Cytotoxicity against human HeLa cells assessed as cell viability at 100 uM incubated for 48 hrs by MTT assay relative to control
Type: cell-based
Settings: read-out: Activity
Summary of the method: as §1

| Compound | viability at 48 h, 100 µM |
| --- | --- |
| COc1cc2c(cc1OC)CN(CCCCn1nc(-c3ccccc3)oc1=O)CC2 | 39% |
| Cc1ccc(CN(C)CCCCn2nc(-c3ccccc3)oc2=O)c(C)c1 | 22% |

System: not listed separately
Experiment: Cytotoxicity against human Hep3B cells assessed as decrease in cell viability incubated for 48 hrs by MTT assay
Type: cell-based, Hep 3B2
Settings: read-out: LD50
Summary of the method: (§2)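 Cells kept in DMEM Glutamax with 10% FBS and antibiotic/antimycotic at 37 °C, 5% CO2. Seeded 24 h before dosing (SH-SY5Y at 2x10^3 cells/well). Compounds in DMSO serially diluted in medium, final DMSO 1.0%, exposure 48 h. MTT added for 4 h at 37 °C, read A595 minus A655. LD50 from linear regression of dose-log response curves; triplicates, three experiments, mean ± SEM.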

| Compound | CC50 at 48 h |
| --- | --- |
| COc1cc2c(cc1OC)CN(CCCCn1nc(-c3ccccc3)oc1=O)CC2 | 70 µM |
| Cc1ccc(CN(C)CCCCn2nc(-c3ccccc3)oc2=O)c(C)c1 | 70 µM |

Molecular target: Glutamate NMDA receptor; GRIN1/GRIN2B (Homo sapiens, UniProt Q05586+Q13224)
Experiment: Displacement of [3H]ifenprodil from GluN1a/GluN2B (unknown origin) expressed in mouse L(tk-) cell membranes after 120 mins by solid scintillation counting method
Settings: not given
Summary of the method: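 Membranes (about 20 μg protein) from mouse L(tk-) cells stably carrying GluN1a/GluN2B, induced with 4 μM dexamethasone and 4 μM ketamine for 24 h. Incubated with 5 nM [3H]ifenprodil in 5 mM TRIS/1 mM EDTA pH 7.5 at 37 °C, 120 min. Non-specific binding defined with 10 μM ifenprodil.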

Sequence of Glutamate NMDA receptor; GRIN1/GRIN2B (Q13224 whole entry, other chains not shown): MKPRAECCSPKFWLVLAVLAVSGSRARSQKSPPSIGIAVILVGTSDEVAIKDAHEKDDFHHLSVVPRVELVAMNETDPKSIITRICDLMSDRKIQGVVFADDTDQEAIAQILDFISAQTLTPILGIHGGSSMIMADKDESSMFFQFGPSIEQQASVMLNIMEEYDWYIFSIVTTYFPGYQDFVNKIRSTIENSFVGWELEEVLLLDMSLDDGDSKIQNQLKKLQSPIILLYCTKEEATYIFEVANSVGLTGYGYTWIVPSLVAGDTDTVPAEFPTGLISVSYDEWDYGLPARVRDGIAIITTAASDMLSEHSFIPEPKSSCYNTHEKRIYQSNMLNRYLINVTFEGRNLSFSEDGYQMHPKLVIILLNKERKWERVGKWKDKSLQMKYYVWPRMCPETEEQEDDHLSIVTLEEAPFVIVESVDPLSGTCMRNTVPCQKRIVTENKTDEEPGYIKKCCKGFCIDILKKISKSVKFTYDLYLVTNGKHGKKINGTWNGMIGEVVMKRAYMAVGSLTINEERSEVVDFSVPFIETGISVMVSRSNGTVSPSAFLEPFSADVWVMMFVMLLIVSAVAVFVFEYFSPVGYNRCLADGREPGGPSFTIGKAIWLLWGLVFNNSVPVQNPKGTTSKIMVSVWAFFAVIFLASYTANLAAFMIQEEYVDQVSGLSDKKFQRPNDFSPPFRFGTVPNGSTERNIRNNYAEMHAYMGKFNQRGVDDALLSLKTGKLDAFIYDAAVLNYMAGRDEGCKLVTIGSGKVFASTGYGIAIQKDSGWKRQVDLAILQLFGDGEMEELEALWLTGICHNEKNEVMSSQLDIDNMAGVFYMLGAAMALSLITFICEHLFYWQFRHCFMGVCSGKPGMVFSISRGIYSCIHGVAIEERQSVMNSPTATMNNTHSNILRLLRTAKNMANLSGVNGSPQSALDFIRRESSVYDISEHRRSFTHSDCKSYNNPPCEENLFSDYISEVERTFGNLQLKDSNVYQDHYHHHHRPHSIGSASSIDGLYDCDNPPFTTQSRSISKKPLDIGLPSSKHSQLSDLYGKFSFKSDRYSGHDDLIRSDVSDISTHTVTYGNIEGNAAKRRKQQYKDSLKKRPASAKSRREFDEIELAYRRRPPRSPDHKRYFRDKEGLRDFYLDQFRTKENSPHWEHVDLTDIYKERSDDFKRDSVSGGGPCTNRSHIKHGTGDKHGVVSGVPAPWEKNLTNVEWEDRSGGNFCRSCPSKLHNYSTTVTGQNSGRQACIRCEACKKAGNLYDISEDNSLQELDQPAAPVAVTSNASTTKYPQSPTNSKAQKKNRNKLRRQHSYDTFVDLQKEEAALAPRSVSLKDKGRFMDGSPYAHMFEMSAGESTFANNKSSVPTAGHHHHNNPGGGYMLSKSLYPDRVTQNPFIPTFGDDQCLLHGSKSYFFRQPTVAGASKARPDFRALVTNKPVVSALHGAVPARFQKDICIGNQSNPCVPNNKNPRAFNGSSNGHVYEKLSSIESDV

| Compound | Ki |
| --- | --- |
| COc1cc2c(cc1OC)CN(CCCCn1nc(-c3ccccc3)oc1=O)CC2 | 0.027 µM |
| Cc1ccc(CN(C)CCCCn2nc(-c3ccccc3)oc2=O)c(C)c1 | 0.026 µM |

System: not listed separately
Experiment: Cytotoxicity against human Hep3B cells assessed as cell viability at 100 uM incubated for 48 hrs by MTT assay relative to control
Type: cell-based, Hep 3B2
Settings: read-out: Activity
Summary of the method: as §1

| Compound | viability at 48 h, 100 µM |
| --- | --- |
| COc1cc2c(cc1OC)CN(CCCCn1nc(-c3ccccc3)oc1=O)CC2 | 25% |
| Cc1ccc(CN(C)CCCCn2nc(-c3ccccc3)oc2=O)c(C)c1 | 25% |

System: not listed separately
Experiment: Selectivity ratio of Ki for sigma1 receptor in guinea pig brain membranes to Ki for sigma2 receptor in rat liver membranes
Type: cell membranes
Settings: not given

| Compound | Ratio Ki |
| --- | --- |
| COc1cc2c(cc1OC)CN(CCCCn1nc(-c3ccccc3)oc1=O)CC2 | 1.8 |
| Cc1ccc(CN(C)CCCCn2nc(-c3ccccc3)oc2=O)c(C)c1 | 0.95 |

System: not listed separately
Experiment: Cytotoxicity against human HeLa cells assessed as cell viability at 50 uM incubated for 48 hrs by MTT assay relative to control
Type: cell-based
Settings: read-out: Activity
Summary of the method: as §1

| Compound | viability at 48 h, 50 µM |
| --- | --- |
| COc1cc2c(cc1OC)CN(CCCCn1nc(-c3ccccc3)oc1=O)CC2 | 81% |
| Cc1ccc(CN(C)CCCCn2nc(-c3ccccc3)oc2=O)c(C)c1 | 80% |

Molecular target: T1, Sigma intracellular receptor 2 (Rattus norvegicus, UniProt Q5U3Y7)
T1 sequence (Q5U3Y7 whole entry): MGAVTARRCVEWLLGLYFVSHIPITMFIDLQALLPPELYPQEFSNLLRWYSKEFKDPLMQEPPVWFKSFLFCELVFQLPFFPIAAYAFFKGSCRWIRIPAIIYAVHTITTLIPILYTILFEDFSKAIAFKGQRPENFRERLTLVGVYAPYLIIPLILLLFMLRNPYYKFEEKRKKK
Experiment: Displacement of [3H]-di-o-tolylguanidine from sigma2 receptor in rat liver membranes in the presence of sigma1 receptor ligand (+)-pentazocine incubated for 120 mins by scintillation counting method
Type: cell membranes
Settings: not given
Summary of the method: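 Rat liver membranes (about 100 µg protein) with 3 nM [3H]di-o-tolylguanidine in 50 mM TRIS pH 8.0 containing 500 nM (+)-pentazocine, at rt. Non-specific binding defined with 10 µM unlabeled DTG. Concentrations 10^-5 to 10^-10 M, in duplicate. 120 min, filtration, scintillation counting. Three independent experiments, mean ± SEM.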

| Compound | Ki |
| --- | --- |
| COc1cc2c(cc1OC)CN(CCCCn1nc(-c3ccccc3)oc1=O)CC2 | 0.864 µM |
| Cc1ccc(CN(C)CCCCn2nc(-c3ccccc3)oc2=O)c(C)c1 | 0.021 µM |

System: not listed separately
Experiment: Cytotoxicity against human Hep3B cells assessed as cell viability at 25 uM incubated for 48 hrs by MTT assay relative to control
Type: cell-based, Hep 3B2
Settings: read-out: Activity
Summary of the method: as §1

| Compound | viability at 48 h, 25 µM |
| --- | --- |
| COc1cc2c(cc1OC)CN(CCCCn1nc(-c3ccccc3)oc1=O)CC2 | 75% |
| Cc1ccc(CN(C)CCCCn2nc(-c3ccccc3)oc2=O)c(C)c1 | 83% |

System: not listed separately
Experiment: Selectivity ratio of Ki for sigma2 receptor in rat liver membranes to Ki for GluN1a/GluN2B (unknown origin) expressed in mouse L(tk-) cell membranes
Type: cell-based
Settings: not given

| Compound | Ratio Ki |
| --- | --- |
| COc1cc2c(cc1OC)CN(CCCCn1nc(-c3ccccc3)oc1=O)CC2 | 32 |
| Cc1ccc(CN(C)CCCCn2nc(-c3ccccc3)oc2=O)c(C)c1 | 0.8 |

System: not listed separately
Experiment: Cytotoxicity against human SH-SY5Y cells assessed as decrease in cell viability incubated for 48 hrs by MTT assay
Type: cell-based
Settings: read-out: LD50
Summary of the method: as §2

| Compound | CC50 at 48 h |
| --- | --- |
| COc1cc2c(cc1OC)CN(CCCCn1nc(-c3ccccc3)oc1=O)CC2 | 77 µM |
| Cc1ccc(CN(C)CCCCn2nc(-c3ccccc3)oc2=O)c(C)c1 | 77 µM |

System: not listed separately
Experiment: Cytotoxicity against human SH-SY5Y cells assessed as cell viability at 50 uM incubated for 48 hrs by MTT assay (reference value: 100 +/- 12.00%)
Type: cell-based
Settings: read-out: Activity
Summary of the method: as §1

| Compound | viability at 48 h, 50 µM |
| --- | --- |
| COc1cc2c(cc1OC)CN(CCCCn1nc(-c3ccccc3)oc1=O)CC2 | 96% |
| Cc1ccc(CN(C)CCCCn2nc(-c3ccccc3)oc2=O)c(C)c1 | 75% |

System: SH-SY5Y
Experiment: Neuroprotective activity against H2O2-induced toxicity in human SH-SY5Y cells assessed as cell viability at 25 uM pretreated for 48 hrs followed by H2O2 challenge and measured after 4 hrs by MTT assay (reference value: 18 +/- 2.64%)
Type: functional
Settings: read-out: Activity

| Compound | viability at 25 µM |
| --- | --- |
| COc1cc2c(cc1OC)CN(CCCCn1nc(-c3ccccc3)oc1=O)CC2 | 88% |
| Cc1ccc(CN(C)CCCCn2nc(-c3ccccc3)oc2=O)c(C)c1 | 100% |

System: not listed separately
Experiment: Cytotoxicity against human HeLa cells assessed as decrease in cell viability incubated for 48 hrs by MTT assay
Type: cell-based
Settings: read-out: LD50
Summary of the method: as §2

| Compound | CC50 at 48 h |
| --- | --- |
| COc1cc2c(cc1OC)CN(CCCCn1nc(-c3ccccc3)oc1=O)CC2 | 69 µM |
| Cc1ccc(CN(C)CCCCn2nc(-c3ccccc3)oc2=O)c(C)c1 | 69 µM |
